Series [1] concerns the target T1, Heat shock protein HSP 90-alpha (Homo sapiens, UniProt P07900). Kind of series: Binding affinity to recombinant human HSP90 alpha by Surface plasmon resonance analysis. A general note: Surface plasmon resonance follows binding to a sensor surface in real time, without labels.
Series [2] concerns HeLa. The series is described as follows: Antiproliferative activity against human HeLa cells after 48 hrs by MTT assay. It is filed as functional, cell-based. The method in brief:
(§1)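 Cells grown in DMEM (HeLa) or RPMI 1640 (Jurkat) with 10% FBS at 37 °C and 5% CO2. Seeded at 1 × 10^4 cells/well the day before, then exposed 48 h to 10−150 μM compound (final DMSO ≤0.15% v/v), with vehicle and etoposide controls. MTT read at 550 nm; IC50 from dose–response curves versus controls; mean ± SD, ≥3 experiments in duplicate.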
(Tetrazolium dyes change colour on reduction, which living cells bring about.)

Series [3] has as its system Jurkat. Kind of series: Antiproliferative activity against human Jurkat cells after 48 hrs by MTT assay. It is filed as functional, cell-based. The method in brief: as §1
The target of series [4] is T1, Heat shock protein HSP 90-alpha. Kind of series: Inhibition of HSP90 alpha in human HeLa cells assessed as effect on HSP90 expression at 10 uM after 48 hrs by Western blot analysis relative to alpha-tubulin (reference value: 1). It is filed as cell-based. A general note: A western blot detects proteins with antibodies after separation by electrophoresis.
Series [5] deals with HeLa. Kind of series: Effect on total ERK1 expression in human HeLa cells at 20 uM after 48 hrs by Western blot analysis relative to GAPDH (reference value: 1). It is filed as ADME, cell-based.
The target of series [6] is T1, Heat shock protein HSP 90-alpha. Kind of series: Inhibition of HSP90 alpha in human HeLa cells assessed as effect on ERK1 phosphorylation at 10 uM after 48 hrs by Western blot analysis relative to GAPDH (reference value: 1). It is filed as cell-based.
In series [7] the test system is HeLa. The series is described as follows: Effect on total AKT expression in human HeLa cells at 20 uM after 48 hrs by Western blot analysis relative to GAPDH (reference value: 1). It is filed as ADME, cell-based.
In series [8] the target is T1, Heat shock protein HSP 90-alpha. The series is described as follows: Inhibition of HSP90 alpha in human HeLa cells assessed as effect on ERK1 phosphorylation at 20 uM after 48 hrs by Western blot analysis relative to GAPDH (reference value: 1). It is filed as cell-based.
The target is the same in series [9]. The series is described as follows: Inhibition of HSP90 alpha in human HeLa cells assessed as effect on Cyclin A expression at 20 uM after 48 hrs by Western blot analysis relative to GAPDH (reference value: 1). It is filed as cell-based.
In series [10] the test system is HeLa. Kind of series: Effect on total Cdc2 expression in human HeLa cells at 20 uM after 48 hrs by Western blot analysis relative to GAPDH (reference value: 1). It is filed as ADME, cell-based.
For series [11], the system named is HeLa. Kind of series: Effect on total ERK1 expression in human HeLa cells at 10 uM after 48 hrs by Western blot analysis relative to GAPDH (reference value: 1). It is filed as ADME, cell-based.
In series [12] the target is T1, Heat shock protein HSP 90-alpha. The series is described as follows: Inhibition of HSP90 alpha in human HeLa cells assessed as effect on CDC2/p34 phosphorylation at Thr161 residue at 10 uM after 48 hrs by Western blot analysis relative to GAPDH (reference value: 1). It is filed as cell-based.
Series [13] has the same target. Kind of series: Inhibition of HSP90 alpha in human HeLa cells assessed as effect on AKT phosphorylation at 10 uM after 48 hrs by Western blot analysis relative to GAPDH (reference value: 1). It is filed as cell-based.
The target is the same in series [14]. The series is described as follows: Inhibition of HSP90 alpha in human HeLa cells assessed as effect on HSP70 expression at 10 uM after 48 hrs by Western blot analysis relative to alpha-tubulin (reference value: 1). It is filed as cell-based.
Series [15] relates to PBMC. Kind of series: Cytotoxicity against human PBMC up to 100 uM after 48 hrs by trypan blue exclusion assay. It is filed as cell-based.
For series [16], the system named is HeLa. The series is described as follows: Effect on total Cdc2 expression in human HeLa cells at 10 uM after 48 hrs by Western blot analysis relative to GAPDH (reference value: 1). It is filed as ADME, cell-based.
Series [17] deals with T1, Heat shock protein HSP 90-alpha. Kind of series: Inhibition of HSP90 alpha in human HeLa cells assessed as effect on EGFR expression at 10 uM after 48 hrs by Western blot analysis relative to GAPDH (reference value: 1). It is filed as cell-based.
For series [18] the target is unchanged. Kind of series: Inhibition of HSP90 alpha in human HeLa cells assessed as effect on HSP70 expression at 20 uM after 48 hrs by Western blot analysis relative to alpha-tubulin (reference value: 1). It is filed as cell-based.
Series [19] has as its system HeLa. Kind of series: Cell cycle arrest in human HeLa cells assessed as accumulation at G2/M phase at 10 to 20 uM after 48 hrs by propidium iodide staining based flow cytometry. It is filed as functional. The method in brief: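 HeLa cells in DMEM with 10% FBS at 37 °C, 5% CO2, exposed to 10 or 20 μM for 48 h, DMSO vehicle (final ≤0.15%). Permeabilized cells stained with propidium iodide and analyzed by flow cytometry, 5000 events per sample. Percentages in hypodiploid, G0/G1, S and G2/M are given minus control values. Mean ± SD of three experiments run in duplicate.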

The target of series [20] is T1, Heat shock protein HSP 90-alpha. Kind of series: Inhibition of HSP90 alpha in human HeLa cells assessed as effect on EGFR expression at 20 uM after 48 hrs by Western blot analysis relative to GAPDH (reference value: 1). It is filed as cell-based.
Series [21] shares this target. The series is described as follows: Inhibition of HSP90 alpha in human HeLa cells assessed as effect on CDC2/p34 phosphorylation at Thr161 residue at 20 uM after 48 hrs by Western blot analysis relative to GAPDH (reference value: 1). It is filed as cell-based.
Series [22] has as its system HeLa. The series is described as follows: Effect on total AKT expression in human HeLa cells at 10 uM after 48 hrs by Western blot analysis relative to GAPDH (reference value: 1). It is filed as ADME, cell-based.
Series [23] has as its target T1, Heat shock protein HSP 90-alpha. The series is described as follows: Inhibition of HSP90 alpha in human HeLa cells assessed as effect on Cyclin A expression at 10 uM after 48 hrs by Western blot analysis relative to GAPDH (reference value: 1). It is filed as cell-based.
For series [24] the target is unchanged. The series is described as follows: Inhibition of HSP90 alpha in human HeLa cells assessed as effect on HSP90 expression at 20 uM after 48 hrs by Western blot analysis relative to alpha-tubulin (reference value: 1). It is filed as cell-based.

In general, Kd refers to the concentration at which binding is half-saturated. In general, IC50 refers to the concentration at which inhibition is half-maximal. High values mean weaker potency, low ones greater potency.

Each structure is given as a SMILES string. The source made the active and inactive calls. The rule behind the calls is not given here.

`CC1=C2C[C@]3(C)C(=O)C=C(C(C)C)[C@H]3C[C@H]3O[C@@]3(C)[C@@H]2CC1=O`: the Kd result in series [1] was “Not Active”. For the same compound, the IC50 in series [2] and in [3] was over 20 µM each time.

Take `CC(C)[C@@H]1CC(=O)[C@@]2(C)/C=C3\C(CC[C@@]3(C)O)[C@]3(C)O[C@@H]3CC12` (stereo partly specified): the Kd in [1] (read-out: Kd) came to 0.045 µM. The IC50 in [2] and in series [3] was over 20 µM each time.

For `CC(=O)O[C@H]1C[C@@](O)(C(C)C)[C@H]2C/C=C(/C)[C@@H]3CC(=O)C(C)=C3C[C@]12C`, the Kd result in series [1] was “Not Active”. Also, the IC50 in series [2] and in series [3] was over 20 µM throughout.

As for `CC1=C2C[C@]3(C)C(=O)C[C@@H](C(C)C)[C@H]3C[C@H]3O[C@@]3(C)[C@@H]2CC1=O`, the Kd entry in series [1] was “Not Active”. The half-inhibitory concentration (IC50) in series [2] and in [3] was over 20 µM throughout.

For the compound `CC1=C2C[C@]3(C)C(=O)C=C(C(C)C)C3CC(O)/C(C)=C\2CC1=O` (stereo partly specified), in [1], the dissociation constant (Kd) result is given as “Not Active”. Besides, the IC50 in series [2] and in series [3] was over 20 µM each time.

With `C/C1=C/C[C@@H]2[C@H](C(C)C)CC[C@@]2(C)CC23OC2(C)CC[C@@H]13` (stereo partly specified), the Kd result in [1] was “Not Active”. Besides, the IC50 in [2] and in series [3] was over 20 µM throughout.

For `C=C1CC[C@@H]2[C@H]1C[C@]1(C)CC[C@@H](C(C)C)[C@H]1C[C@H]1O[C@@]21C`, in [1] (read-out: Kd), the Kd stood at 0.13 µM. For the same compound, the half-inhibitory concentration (IC50) in series [2] and in series [3] was over 20 µM in each case.

Turning to `CC1=C2C[C@]3(C)C(=O)C[C@@H](C(C)(C)O)[C@H]3C/C=C(/C)[C@@H]2CC1=O`, the fold change (FC) in [4] was 1.4; in [5] it was 1.2; in [6] it was 0.5; in [7], 1; in series [8], 0.3; in series [9], 1.2. In addition, the “fold change (FC)” value is 1.5 in series [10]; 1.2 in series [11]; 0.2 in series [12]; 0.3 in series [13]; 1 in series [14]; 1.8 in series [16]. The fold change (FC) in series [17] came out at 1.3; in series [18], 0.8; in [20], 1.4; in series [21], 0.1; in series [22] it was 1; in series [23], 1. The fold change (FC) in [24] stood at 1.3. For the same compound, in [1] (read-out: Kd), the Kd came to 0.0153 µM. In series [15], the Activity result is given as “Non-Toxic”. The IC50 in series [2] and in [3] was over 20 µM in each case. Further, in series [19], the outcome was Active.

For the compound `CC1=CCC23OC4(C[C@]2(C)C(=O)C=C3C(C)C)[C@H](C)C(=O)C[C@@H]14` (stereo partly specified), the Kd in series [1] (read-out: Kd) was 0.217 µM. Further, the IC50 in [2] and in series [3] was over 20 µM in each case.

For the compound `C=C1CC[C@H]2/C(C)=C\C[C@@H]3[C@H](C(C)C)CC(=O)[C@@]3(C)C[C@@H]12`, the Kd in series [1] (read-out: Kd) turned out to be 0.401 µM. Also, the IC50 in series [2] and in [3] was over 20 µM throughout.

For the compound `C/C1=C/C[C@@H]2[C@H](C(C)C)CC(=O)[C@@]2(C)/C=C2/C(C)CCC12` (stereo partly specified), the equilibrium dissociation constant (Kd) in series [1] (read-out: Kd) came out at 0.0205 µM. Further, the IC50 in series [2] and in [3] was over 20 µM throughout.

Take `CC1=C2C[C@@]3(C)O[C@@](C)([C@@H]2CC1=O)[C@H]1CC(=O)[C@@](C(C)C)(CC3=O)O1`: the Kd in [1] (read-out: Kd) is 0.12 µM. Besides, the IC50 in [2] and in series [3] was over 20 µM each time.

For `CC1=C2C[C@]3(C)CC[C@@H](C(C)C)[C@H]3C/C=C(/C)[C@@H]2CC1=O`, the Kd in series [1] (read-out: Kd) was 0.028 µM. Further, the IC50 in series [2] and in series [3] was over 20 µM throughout.

On to `CC1=C2C[C@]3(C)C(=O)C[C@@H](C(C)C)[C@H]3C/C=C(/C)[C@@H]2CC1=O` [HYPOESTENONE], for which, in [1] (read-out: Kd), the Kd was 1 µM. Also, the IC50 in [2] and in series [3] was over 20 µM in each case.

On to `CC1=C2C[C@]3(C)C(=O)C=C(C(C)C)[C@H]3C/C=C(/C)[C@@H]2CC1=O`, for which the Kd in series [1] (read-out: Kd) came to 1.74 µM. For the same compound, the IC50 in [2] and in series [3] was over 20 µM in each case.

Values taken from ChEMBL document CHEMBL4422696, “Fusicoccane Diterpenes from Hypoestes forsskaolii as Heat Shock Protein 90 (Hsp90) Modulators” (J Nat Prod, 2019).
